Data on 34 compounds can be found in ChEMBL document CHEMBL1121991, “4-Aroyl-1,3-dihydro-2H-imidazol-2-ones, a new class of cardiotonic agents” (1982).

Experiment [1] deals with Canis familiaris. Description: Pharmacological activity for heart rate +15% in anesthetized dog was determined after intravenous administration. It is filed as functional, Canis lupus familiaris. The method in brief:
(§1)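 Anesthetized dogs; contractile force recorded by a left-ventricular Walton-Brodie strain gauge arch, heart rate from lead II EKG, plus blood pressure. Stabilized at least 30 min, then at least three iv doses given, one compound per animal, with return to basal between doses. Doses for +30% force, +15% rate and −20% BP were extrapolated from dose-response curves; geometric mean where repeated.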

Experiment [2] deals with Canis familiaris. Description: Pharmacological activity for Blood pressure, -20% in anesthetized dog was determined after intravenous administration. It is filed as functional, Canis lupus familiaris. The method in brief:
as §1

Experiment [3] concerns Canis familiaris. Description: Pharmacological activity for Contractile force, +30% in anesthetized dog was determined after intravenous administration. It counts as functional, Canis lupus familiaris. The method in brief:
as §1

Experiment [4] has as its system Canis familiaris. Description: The stroke work was determined after 1.0 mg/kg administration with 20 mg/kg pentobarbital in the dog heart-lung preparation. It is filed as functional, Canis lupus familiaris. The method, boiled down:
(§2)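 Isolated dog heart-lung preparation from mongrel dogs of either sex (11–19 kg), anesthetized with sodium pentobarbital 35 mg/kg iv. A strain gauge arch on the right ventricle recorded contractile force, EKG lead II gave heart rate, a left atrial cannula and transducer gave LAP, and an extracorporeal flow meter gave aortic flow. Failure was induced by adding pentobarbital to the blood reservoir, then compound was added to the reservoir; readings at 10 min. Five preparations; means ± SE; ANOVA.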

The test system of experiment [5] is Canis familiaris. The experiment is described as follows: The heart rate was determined after 1.0 mg/kg administration with 20 mg/kg pentobarbital in the dog heart-lung preparation. It is filed as functional, Canis lupus familiaris. The method in brief:
as §2

The test system of experiment [6] is Canis familiaris. The experiment is described as follows: The cardiac contractile force was determined after 1.0 mg/kg administration with 20 mg/kg pentobarbital in the dog heart-lung preparation. It is filed as functional, Canis lupus familiaris. The method, boiled down:
as §2

In experiment [7] the test system is Canis familiaris. Description: The left atrial pressure was determined after 1.0 mg/kg administration with 20 mg/kg pentobarbital in the dog heart-lung preparation. It is filed as functional, Canis lupus familiaris, Cardiac atrium. The method in brief: as §2
Experiment [8] deals with Canis familiaris. Description: The cardiac output was determined after 1.0 mg/kg administration with 20 mg/kg pentobarbital in the dog heart-lung preparation. It is filed as functional, Canis lupus familiaris. The method in brief: as §2
Experiment [9] deals with Canis familiaris. Description: The stroke volume was determined after 1.0 mg/kg administration with 20 mg/kg pentobarbital in the dog heart-lung preparation. It counts as functional, Canis lupus familiaris. The method, boiled down: as §2
The subject of experiment [10] is Canis familiaris. The experiment is described as follows: The change in mean arterial blood pressure was determined after 0.1 ug/kg iv administration in dog. It is filed as functional, Canis lupus familiaris. The method in brief:
(§3)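 Anesthetized dogs: a Walton-Brodie strain gauge arch sutured to the left ventricle recorded contractile force, and blood pressure was recorded, after at least 30 min stabilization. Isoproterenol 0.1 μg/kg iv was given to controls or to dogs pretreated with propranolol 0.5 mg/kg iv. The value is the % change from pre-dose control; N = 6 per group; means ± SE; Student's t test.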

The subject of experiment [11] is Canis familiaris. Description: The change in cardiac contractile force was determined after 0.1 ug/kg iv administration in dog. It is filed as functional, Canis lupus familiaris, Heart. The method, boiled down: as §3

For the compound `Cc1c(C(=O)c2ccc(N(C)C)cc2)n(C(=O)C(C)C)c(=O)n1C(=O)C(C)C`, the results for the Equieffective dose in the experiment on Canis familiaris [1], in the experiment with Canis familiaris [2] and with Canis familiaris [3] were more than 10 mg/kg, more than 10 mg/kg and 2.45 mg/kg, respectively.

On to `O=C(c1c[nH]c(O)n1)c1ccco1`, for which the Equieffective dose is 4.3 mg/kg in the experiment with Canis familiaris [1], 4.2 mg/kg in the experiment on Canis familiaris [2] and 1.84 mg/kg in the experiment on Canis familiaris [3].

`O=C(c1ccccc1)c1c[nH]c(O)n1`: the Equieffective dose in the experiment on Canis familiaris [1] was 4 mg/kg; in the experiment with Canis familiaris [2] it was 4.4 mg/kg; in the experiment with Canis familiaris [3], 3.91 mg/kg.

Take `Cc1[nH]c(O)nc1C(=O)c1ccc(N2CCCCC2)cc1`: the Equieffective dose in the experiment on Canis familiaris [1], in the experiment on Canis familiaris [2] and with Canis familiaris [3] was more than 10 mg/kg each time.

As to `CCc1[nH]c(O)nc1C(=O)c1cccs1`, the results for the Equieffective dose in the experiment on Canis familiaris [1], in the experiment with Canis familiaris [2] and in the experiment on Canis familiaris [3] were 1.45 mg/kg, 1.6 mg/kg and 0.41 mg/kg, respectively.

For the compound `CSc1ccc(C(=O)c2c[nH]c(O)n2)cc1`, the figures for the Equieffective dose with Canis familiaris [1] and in the experiment on Canis familiaris [3] were 1.05 mg/kg and 0.5 mg/kg, respectively.

In the case of `CCCC(C)C1(CC)C(=O)NC(=O)NC1=O` (stereo not drawn) [PENTOBARBITAL], in the experiment with Canis familiaris [4], the Stroke work was 3 g. This compound also gave a Heart rate in the experiment on Canis familiaris [5] of 133 beats min-1. The Cardiac contractile force with Canis familiaris [6] came to 32.2 g. The compound further had a Left atrial pressure with Canis familiaris [7] of 12.1 mmHg. The compound also yielded a Cardiac output with Canis familiaris [8] of 613 mL/min. For the same compound, in the experiment on Canis familiaris [9], the Stroke volume amounted to 4.6 mL.

For `Cc1[nH]c(O)nc1C(=O)c1ccccc1O`, the Equieffective dose was more than 10 mg/kg in the experiment with Canis familiaris [1], 4.5 mg/kg in the experiment on Canis familiaris [2] and 3.28 mg/kg in the experiment with Canis familiaris [3].

In the case of `CCc1[nH]c(O)nc1C(=O)c1ccc(OC)cc1`, the Equieffective dose was 0.23 mg/kg in the experiment with Canis familiaris [1], 0.62 mg/kg in the experiment with Canis familiaris [2] and 0.15 mg/kg in the experiment with Canis familiaris [3].

Regarding `Cc1[nH]c(O)nc1C(=O)c1ccccc1`, the Equieffective dose with Canis familiaris [1] turned out to be 1.55 mg/kg; in the experiment on Canis familiaris [2], 2.55 mg/kg; in the experiment on Canis familiaris [3], 0.23 mg/kg.

With `CCc1[nH]c(O)nc1C(=O)c1ccc(OC)c(OC)c1`, the Equieffective dose with Canis familiaris [1] was more than 3 mg/kg; in the experiment on Canis familiaris [2], 2.35 mg/kg; in the experiment on Canis familiaris [3], 0.18 mg/kg.

As to `Cc1[nH]c(O)nc1C(=O)c1ccc(N2CCCC2)cc1`, the values for the Equieffective dose with Canis familiaris [1], in the experiment on Canis familiaris [2] and in the experiment on Canis familiaris [3] were 8.5 mg/kg, 4.5 mg/kg and more than 10 mg/kg, respectively.

In the case of `CC(=O)n1c(C)c(C(=O)c2ccc(N(C)C)cc2)n(C(C)=O)c1=O`, the Equieffective dose in the experiment on Canis familiaris [1] was more than 3 mg/kg; in the experiment on Canis familiaris [2], more than 3 mg/kg; with Canis familiaris [3] it was 0.36 mg/kg.

Take `Cc1[nH]c(O)nc1C(=O)c1ccc(F)cc1`: the values for the Equieffective dose with Canis familiaris [1], with Canis familiaris [2] and with Canis familiaris [3] were more than 3 mg/kg, 1.03 mg/kg and 0.38 mg/kg, respectively.

With `CSc1ccc(C(=O)c2[nH]c(=O)[nH]c2C)cc1` [ENOXIMONE], the Equieffective dose in the experiment with Canis familiaris [1] came out at 1.5 mg/kg; with Canis familiaris [2] it was 0.55 mg/kg; in the experiment on Canis familiaris [3], 0.12 mg/kg.

In the case of `COc1ccc(C(=O)c2c(C)n(C)c(=O)n2C)cc1`, the values for the Equieffective dose in the experiment on Canis familiaris [1], in the experiment with Canis familiaris [2] and with Canis familiaris [3] were more than 10 mg/kg, 2.6 mg/kg and 4.7 mg/kg, respectively.

Turning to `CC(=O)n1c(C)c(C(=O)c2ccc(F)cc2)n(C(C)=O)c1=O`, the figures for the Equieffective dose in the experiment on Canis familiaris [1], with Canis familiaris [2] and in the experiment on Canis familiaris [3] were more than 8 mg/kg, 2.5 mg/kg and 1 mg/kg, respectively.

Take `Cc1[nH]c(O)nc1C(=O)c1ccc(O)cc1`: the Equieffective dose in the experiment on Canis familiaris [1] came out at 1.3 mg/kg; with Canis familiaris [2], 2.6 mg/kg; in the experiment on Canis familiaris [3], 0.25 mg/kg.

For the compound `CC(C)NCC(O)c1ccc(O)c(O)c1` (stereo not drawn) [ISOPROTERENOL], the Change is reported as -27% with Canis familiaris [10] and 133% with Canis familiaris [11].

Regarding `CCCc1[nH]c(O)nc1C(=O)c1ccc(SC)cc1`, the figures for the Equieffective dose in the experiment with Canis familiaris [1], with Canis familiaris [2] and with Canis familiaris [3] were 3 mg/kg, 2.3 mg/kg and 1.13 mg/kg, respectively.

Consider `COc1ccc(C(=O)c2nc(O)n(C)c2C)cc1`, for which the Equieffective dose with Canis familiaris [1], with Canis familiaris [2] and in the experiment on Canis familiaris [3] was more than 10 mg/kg each time.

As for `Cc1nc(O)[nH]c1C(=O)c1ccc(N(C)C)cc1`, the values for the Equieffective dose in the experiment on Canis familiaris [1], in the experiment with Canis familiaris [2] and in the experiment with Canis familiaris [3] were 2.2 mg/kg, more than 3 mg/kg and 0.36 mg/kg, respectively.

`Cc1nc(O)[nH]c1C(=O)c1ccc(N2CCN(C)CC2)cc1`: the figures for the Equieffective dose with Canis familiaris [1], with Canis familiaris [2] and in the experiment on Canis familiaris [3] were 9.1 mg/kg, more than 10 mg/kg and more than 10 mg/kg, respectively.

Turning to `O=C(c1c[nH]c(O)n1)c1cccs1`, the values for the Equieffective dose in the experiment on Canis familiaris [1], with Canis familiaris [2] and in the experiment on Canis familiaris [3] were more than 10 mg/kg, 3.7 mg/kg and 0.72 mg/kg, respectively.

Turning to `Cc1[nH]c(O)nc1C(=O)c1ccccc1Cl`, the results for the Equieffective dose in the experiment with Canis familiaris [1], with Canis familiaris [2] and in the experiment on Canis familiaris [3] were 2.2 mg/kg, 2.1 mg/kg and 0.48 mg/kg, respectively.

For the compound `Cc1[nH]c(O)nc1C(=O)c1ccco1`, the Equieffective dose with Canis familiaris [1] stood at 3.3 mg/kg; in the experiment with Canis familiaris [2], 0.72 mg/kg; in the experiment on Canis familiaris [3], 1.05 mg/kg.

On to `CC(=O)n1c(C)c(C(=O)c2ccccc2)n(C(C)=O)c1=O`, for which the figures for the Equieffective dose in the experiment with Canis familiaris [1], in the experiment with Canis familiaris [2] and in the experiment with Canis familiaris [3] were more than 10 mg/kg, 6.5 mg/kg and 3 mg/kg, respectively.

For the compound `Cc1[nH]c(O)nc1C(=O)c1ccc(Cl)cc1`, the Equieffective dose in the experiment with Canis familiaris [1] amounted to 4 mg/kg; in the experiment on Canis familiaris [2] it was 0.29 mg/kg; in the experiment with Canis familiaris [3], 0.18 mg/kg.

In the case of `COc1ccc(C(=O)c2[nH]c(O)nc2C)cc1OC`, the Equieffective dose in the experiment with Canis familiaris [1] worked out at 1.05 mg/kg; in the experiment with Canis familiaris [2], 2 mg/kg; in the experiment on Canis familiaris [3], 0.4 mg/kg.

For the compound `Cc1[nH]c(O)nc1C(=O)c1ccc(Cl)c(Cl)c1`, the Equieffective dose with Canis familiaris [1] was found to be 4 mg/kg; in the experiment with Canis familiaris [2] it was 2.1 mg/kg; in the experiment with Canis familiaris [3], 0.7 mg/kg.

`Cc1[nH]c(O)nc1C(=O)c1cccs1`: the Equieffective dose was found to be 5.4 mg/kg with Canis familiaris [1], 2.5 mg/kg in the experiment with Canis familiaris [2] and 0.28 mg/kg in the experiment on Canis familiaris [3].

As to `Cc1[nH]c(O)nc1C(=O)c1ccc(N2CCOCC2)cc1`, the Equieffective dose in the experiment with Canis familiaris [1] was more than 10 mg/kg; in the experiment on Canis familiaris [2], 6.4 mg/kg; in the experiment with Canis familiaris [3] it was 1.2 mg/kg.

In the case of `COc1ccc(C(=O)c2c[nH]c(O)n2)cc1`, the Equieffective dose with Canis familiaris [1] was 1.85 mg/kg; with Canis familiaris [2] it was 3.1 mg/kg; in the experiment on Canis familiaris [3], 0.78 mg/kg.

On to `CCc1[nH]c(O)nc1C(=O)c1ccc(SC)cc1`, for which the Equieffective dose was 0.54 mg/kg with Canis familiaris [1], 0.28 mg/kg with Canis familiaris [2] and 0.07 mg/kg with Canis familiaris [3].
